Rows were chosen to be rich in hits. Some 1.8% of all compounds tested hit in one or more screens of this group.
NPY-Y1 antag = antagonists of human neuropeptide Y receptor Y1; P25929; HEK293-CNG Y1 cells, membrane potential fluorescence; NPY at EC95, then isoproterenol; inhibition, % at 3.6 µM; 1% of 200,000 active; AID 1040;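 active means inhibition above the campaign mean inhibition of all tested compounds plus 3 SD, cut at about 20% in these data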;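 further: 0% = DMSO wells given NPY plus isoproterenol and 100% = isoproterenol alone without NPY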
Target sequence (P25929 whole entry, looked up): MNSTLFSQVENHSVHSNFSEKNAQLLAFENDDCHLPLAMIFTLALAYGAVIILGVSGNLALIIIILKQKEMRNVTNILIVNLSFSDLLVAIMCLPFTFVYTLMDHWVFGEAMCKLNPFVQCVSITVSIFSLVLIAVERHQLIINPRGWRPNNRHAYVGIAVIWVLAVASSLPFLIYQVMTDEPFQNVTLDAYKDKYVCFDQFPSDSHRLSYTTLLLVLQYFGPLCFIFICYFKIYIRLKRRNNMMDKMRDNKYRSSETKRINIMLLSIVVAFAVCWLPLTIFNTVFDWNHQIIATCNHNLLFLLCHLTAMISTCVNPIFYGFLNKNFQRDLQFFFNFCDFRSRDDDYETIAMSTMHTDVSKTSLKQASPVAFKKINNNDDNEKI
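Assay system: HEK293 cells with Y1 receptor plus CNG channel | Probe or stimulus: NPY (25 nM), isoproterenol (1 µM), Ro 20-1724 (25 µM) | Timing: Compound incubation 1 h at room temperature, readout 45 min post-stimulation | Measured by: Membrane-potential fluorescent dye readout | Benchmarks: High control isoproterenol alone, low control NPY with isoproterenol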
NPY1 pot ag = human NPY-Y1 potentiation or agonism, primary screen | activation, % at 3.6 µM | NPY-Y1 expressing cells, potentiator/agonist activation | 0.37% of 220,000 active | AID 1304; in the data active means activation above about 33%, passing the limit was not always enough;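 further: cells stimulated with NPY at EC10 then isoproterenol at EC100; 0% = low agonist plus stimulus and 100% = saturating agonist plus stimulus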
NPY Y2 blocker = antagonists of human neuropeptide Y receptor Y2; P49146; NPY-Y2 expressing cells, antagonist mode; inhibition, % at 2.7 µM; 0.99% of 140,000 active; in the data active means inhibition above about 17%;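 further: 0% = vehicle with agonist challenge and 100% = reference antagonist with challenge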
NPY-Y2 PAM-ag = human NPY-Y2 potentiation or agonism, primary screen; activation, % at 3.6 µM; 0.45% of 220,000 active; P49146; cells expressing NPY-Y2, potentiator/agonist read-out; in the data active means activation above about 27%;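 further: cells stimulated with NPY near EC25 plus isoproterenol at EC100; 0% = vehicle plus submaximal agonist and 100% = vehicle plus saturating agonist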
NPY-Y1 antag ct = human NPY-Y1 antagonism in NPY-Y2 counter-screen | shares compounds with NPY Y2 blocker | cell-based NPY-Y1 antagonism counterscreen | inhibition, % at 3.6 µM | 19% of 710 active | AID 1256; in the data active means inhibition above about 20%;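 further: cells challenged with NPY then isoproterenol with cAMP sensed through a CNG channel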
NPY2 antag conf = human NPY-Y2 antagonism, confirmation. HEK293 NPY-Y2 CNG channel, membrane potential fluorescence. 32% of 710 active. inhibition, % at 2.8 µM. shares compounds with NPY Y2 blocker;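 active means mean inhibition of triplicate wells above the hit cutoff set in the primary screen, cut at about 17% in these data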;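 further: 0% = DMSO with NPY challenge and 100% = BIIE0246 high control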
* marks the source's active call; other numbers are inactive results; . = not tested or not shown.

SMILES	NPY-Y1 antag	NPY1 pot ag	NPY Y2 blocker	NPY-Y2 PAM-ag	NPY-Y1 antag ct	NPY2 antag conf
S=C(Nc1cccnc1)Nc1ccccc1Br	3	-4	.	-6	.	.
O=S(=O)(Nc1nc2ccccc2[nH]1)c1ccc2ccccc2c1	17	-37	19*	-18	12	8
O=C(COC(=O)c1c2c(nc3ccccc13)CCCCC2)NCc1ccc2c(c1)OCO2	17	-21	25*	-19	23*	14
COc1ccc(-c2ccnc(SCC(=O)c3ccc(Br)cc3)n2)cc1	5	6	21*	0	42*	42*
O=C(Nc1ccc(Cl)cc1)c1csc(-c2ccccc2)n1	20	-50	20*	-45	20	23*
Cn1cncc1C(=O)c1ccccc1	.	27	.	10	.	.
CC(C)c1ccc(/C=C/C(=O)N2CCc3ccccc3C2)cc1	3	-8	18*	-8	29*	25*
Clc1ccc(-c2nc3cnccn3c2Nc2ccc3c(c2)OCO3)cc1	15	5	10	12	.	.
c1cncc(CSc2ccc(-c3ccc4c(c3)OCO4)nn2)c1	-5	-4	.	-1	.	.
CCOC(=O)c1ccccc1NC(=O)CSc1nnc(COc2ccccc2C)n1C	14	-17	19*	-17	17	11
CCCc1ccc(C(=O)NNC(=O)c2ccc(Br)cc2)cc1	1	2	4	-6	.	.
O=C(COC(=O)c1ccc(NS(=O)(=O)c2cccs2)cc1O)NCc1ccccc1	1	3	.	-9	.	.
N#Cc1c(-c2ccccc2)[nH]c(=O)[nH]c1=O	-1	2	.	-1	.	.
N#Cc1c(NC(=O)CCn2cnc3ccccc3c2=O)oc(-c2ccccc2)c1-c1ccccc1	20	-17	20*	6	23*	11
C=CCNC(=O)c1onc(CSc2ccccc2F)c1C(=O)O	15	-7	18*	-37	19	12
CCCCc1nc2ccccc2c(N)c1CCC (tested in a mixture with another compound)	15	-49	18*	8	5	5
CN(C)c1ccc(NC(=O)CN2CCC(O)(c3ccccc3)CC2)cc1	3	3	.	-1	.	.
Cc1ccc(OCCN2CCN(c3ncnc4sc(C)c(C)c34)CC2)cc1	9	-68	13	5	.	.
CCC(c1nnnn1C(C)(C)C)N1CCN(C2CCCC2)CC1 (stereo not given)	1	-5	4	2	.	.
O=C(CN1CCN(c2cccc(C(F)(F)F)c2)CC1)Nc1cccc(C(F)(F)F)c1	5	-54	17*	-11	24*	22*
COc1ccc(NC(=O)COC(=O)c2c3c(nc4ccccc24)CCCC3)cc1	13	-30	21*	-21	9	6
O=C(CSc1nc2ccccc2o1)c1ccc2c(c1)OCCO2	9	-28	22*	-3	9	18*
CC1CCCN(C(=O)Cc2cn(Cc3cccc(Cl)c3)c3ccccc23)C1 (stereo not given)	10	-5	17*	-22	5	5
O=C(COC(=O)/C=C/c1cccc(Cl)c1)Nc1ccccc1-c1ccccc1	7	-13	19*	-1	21*	30*
Cc1cccc(OCCCSc2nc3ccc(C)cc3[nH]2)c1	16	-35	17*	-31	12	17
SMILES	NPY-Y1 antag	NPY1 pot ag	NPY Y2 blocker	NPY-Y2 PAM-ag	NPY-Y1 antag ct	NPY2 antag conf
O=C(Cc1ccc(Cl)cc1)Nc1ccc(NC(=O)c2ccccc2)cc1	11	22	21*	10	0	2
Cc1nn(-c2ccccc2)c(Cl)c1C(=O)NCCCCNC(=O)c1c(C)nn(-c2ccccc2)c1Cl	6	-4	-2	1	.	.
O=C(NC1CCCCC1)c1cnn2c(C(F)(F)F)cc(-c3ccco3)nc12	13	-25	19*	5	10	3
CCOC(=O)CSc1nnc(COc2cccc(C)c2)o1	5	10	.	-3	.	.
COc1ccc2c(c1)CCCC21NC(=O)NC1=O (stereo not given)	2	2	0	9	.	.
Cc1cccc(NC(=O)CSc2nc3ccccc3o2)c1	11	-28	22*	-12	8	8
COC(=O)CCN(C(=O)c1cccc([N+](=O)[O-])c1)c1ccccn1	-2	-1	.	0	.	.
O=C(CN1CCCC1)N1CCCc2c1c(=O)oc1ccc(OCc3ccccc3)cc21	17	-39	19*	-11	23*	28*
CCCCc1nnc(NC(=O)C(C)Sc2nc(C)cc(=O)[nH]2)s1 (stereo not given)	1	-12	20*	-5	-1	1
O=[N+]([O-])c1cc(S(=O)(=O)N2CCCCC2)ccc1NCCN1CCOCC1	3	-5	.	2	.	.
Cc1cccc(NC(=O)C(c2cccc([N+](=O)[O-])c2)N2CCCCC2)c1 (stereo not given)	15	-12	17*	-10	16	6
O=C(O)Cc1ccc(NC(=S)Nc2ccc(Br)cc2Cl)cc1	.	15	.	-10	.	.
O=C(Cc1ccc(Br)cc1)OCC(=O)c1ccc2c(c1)OCCO2	13	2	17*	-12	6	10
COc1ccccc1C(c1nnnn1CCc1ccccc1)N1CCCCCC1 (stereo not given)	15	7	26*	1	6	4
CCOC(=O)Cn1c(S(=O)(=O)Cc2cccc(F)c2)nc(-c2ccccc2)c1-c1ccccc1	16	-18	19*	-12	17	9
CCCCOc1ccccc1NC(=O)Cn1c(-c2nonc2N)nc2ccccc21	7	-7	51*	-1	50*	93*
Cc1ccc([N+](=O)[O-])cc1NC(=O)c1ccc(-c2ccccc2)cc1	19	-32	22*	-6	9	12
CCC(=O)N1CCc2cc(S(=O)(=O)N(CC)c3cccc(C)c3)ccc21	2	13	5	-6	.	.
COc1ccc(N2C(=O)CC(NNC(=O)c3cccnc3)C2=O)cc1 (stereo not given)	.	10	.	12	.	.
Cc1ccc(CNC(=O)CCc2nnc(Cc3ccc(-c4ccccc4)cc3)o2)o1	-3	10	.	0	.	.
c1ccc(COc2ccc(OCCCCN3CCCCC3)cc2)cc1	14	-21	27*	-19	10	39*
CCOc1ccc(-c2cc(C(=O)OC)nc3c2c(=O)n(C)c(=O)n3C)cc1	.	-16	.	-7	.	.
O=C(Cn1ccc(C(F)(F)F)n1)N=Nc1c(O)[nH]c2ccc(Br)cc12	1	7	.	0	.	.
COc1cccc(C2=Nn3c(nnc3-c3ccccc3O)SC2)c1	7	-77	7	-12	.	.
O=c1c2ccccc2nc2n1C(CBr)CN2 (stereo not given)	.	24	.	12	.	.
CCCCn1c(=N)n(CCOc2ccc(C)cc2)c2ccccc21	19	-25	20*	1	9	16
CC(C)(C)NC(=O)NC(=O)COC(=O)CNS(=O)(=O)c1ccc(Br)cc1Cl	2	-12	.	-11	.	.
